Experimental findings from ChEMBL document CHEMBL1122443, “Synthesis and antitumor evaluation of selected 5,6-disubstituted 1(2)H-indazole-4,7-diones” (1983) are described below.

Holding throughout (format): functional
Assay [1] relates to Mus musculus. As to the kind of experiment: Antitumor activity in CF1 mice bearing Ehrlich ascites carcinoma measured as percentage inhibition at 5 mg/kg. Summed up: (§1)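 Ehrlich ascites model in male CF1 mice (22–25 g): 2 × 10⁶ cells ip on day 0, ip dosing days 1–8, kill on day 9. Percent inhibition = 100 − [(treated volume × treated ascrit)/(control volume × control ascrit)]. Greater than 80% was taken as significant. Vehicle was 0.05% Tween 80, alone or with 5% absolute EtOH. 6-Mercaptopurine was the positive control.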

For assay [2], the system named is Mus musculus. Kind of assay: Antitumor activity in CF1 mice bearing Ehrlich ascites carcinoma measured as percentage inhibition at 6 mg/kg. Summed up:
as §1

In assay [3] the test system is Mus musculus. As to the kind of experiment: Antitumor activity in CF1 mice bearing Ehrlich ascites carcinoma measured as ascites volume at 5 mg/kg. Summed up:
(§2)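 Male CF1 mice (22–25 g) received 2 × 10⁶ Ehrlich carcinoma cells ip on day 0. Dosing was ip daily on days 1–8, with sacrifice on day 9. Ascites fluid volume per mouse and ascrit (packed cell volume) were measured for each group. Vehicle was 0.05% Tween 80, or 5% absolute EtOH in 0.05% Tween 80, used for both compound and control. 6-Mercaptopurine was the positive control.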

Assay [4] deals with Mus musculus. As to the kind of experiment: Antitumor activity in CF1 mice bearing Ehrlich ascites carcinoma measured as ascites volume at 6 mg/kg. Summed up: as §2
The test system of assay [5] is Mus musculus. Kind of assay: Average days survived for treated / average days survived for control at 0.5 (mg/kg); 10.5/9.2.
Assay [6] has as its system Mus musculus. As to the kind of experiment: Average days survived for treated / average days survived for control at 1 (mg/kg); 11/9.2.
Assay [7] deals with Mus musculus. Kind of assay: Average days survived for treated / average days survived for control at 10 (mg/kg); 12.6/9.2.
For assay [8], the system named is Mus musculus. As to the kind of experiment: Average days survived for treated / average days survived for control at 15 (mg/kg); 9.2/9.2.
In assay [9] the test system is Mus musculus. Kind of assay: Average days survived for treated / average days survived for control at 20 (mg/kg); 3.6/9.2.
The test system of assay [10] is Mus musculus. Kind of assay: Average days survived for treated / average days survived for control at 5 (mg/kg); 10.9/9.2.
For assay [11], the system named is Mus musculus. Kind of assay: Antitumor activity in CF1 mice bearing Ehrlich ascites carcinoma measured as survivors on day 9 at 5 mg/kg; 5/5.
The subject of assay [12] is Mus musculus. Kind of assay: Antitumor activity in CF1 mice bearing Ehrlich ascites carcinoma measured as survivors on day 9 at 6 mg/kg; 5/6.
Assay [13] has as its system Mus musculus. As to the kind of experiment: Antitumor activity in CF1 mice bearing Ehrlich ascites carcinoma measured as percent ascrit packed cell volume at 5 mg/kg. Summed up: as §2
The subject of assay [14] is Mus musculus. As to the kind of experiment: Antitumor activity in CF1 mice bearing Ehrlich ascites carcinoma measured as percent ascrit packed cell volume at 6 mg/kg. Summed up: as §2
The subject of assay [15] is Mus musculus. Kind of assay: Anti tumor activity in mice bearing lymphocytic leukemia P-388 at 0.5 mg/kg. Summed up:
(§3)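 Male BDF1 mice (20–23 g) were inoculated ip with 1 × 10⁶ P-388 leukemia cells on day 0. Compound was given ip once daily on days 1–14 in 0.05% Tween 80 vehicle, with a vehicle control group and 5-fluorouracil as positive control. Activity was scored as % T/C, average days survived treated/control, with >125% taken as significant.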

Assay [16] has as its system Mus musculus. Kind of assay: Anti tumor activity in mice bearing lymphocytic leukemia P-388 at 1 mg/kg. Summed up: as §3
For assay [17], the system named is Mus musculus. As to the kind of experiment: Anti tumor activity in mice bearing lymphocytic leukemia P-388 at 10 mg/kg. Summed up:
(§4)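 Male BDF1 mice (20–23 g) inoculated ip with 1 × 10⁶ P-388 lymphocytic leukemia cells on day 0. Test agents were given ip once daily on days 1–14, with 0.05% Tween 80 as vehicle for treated and control groups. Read-out is %T/C, the mean days survived by treated over control. Values above 125% were counted as significant. 5-Fluorouracil was the positive control.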

Assay [18] concerns Mus musculus. Kind of assay: Anti tumor activity in mice bearing lymphocytic leukemia P-388 at 12 mg/kg. Summed up:
as §4

The subject of assay [19] is Mus musculus. Kind of assay: Anti tumor activity in mice bearing lymphocytic leukemia P-388 at 15 mg/kg. Summed up:
as §4

The subject of assay [20] is Mus musculus. As to the kind of experiment: Anti tumor activity in mice bearing lymphocytic leukemia P-388 at 20 mg/kg. Summed up: as §4
Assay [21] has as its system Mus musculus. As to the kind of experiment: Anti tumor activity in mice bearing lymphocytic leukemia P-388 at 5 mg/kg. Summed up: as §3
Assay [22] has as its system Mus musculus. As to the kind of experiment: Average days survived for treated / average days survived for control at 12 (mg/kg); 9/9.2.
The test system of assay [23] is Mus musculus. As to the kind of experiment: Antitumor activity in CF1 mice bearing Ehrlich ascites carcinoma measured as survivors on day 9 at 3 mg/kg; 3/6.
In assay [24] the test system is Mus musculus. As to the kind of experiment: Antitumor activity in CF1 mice bearing Ehrlich ascites carcinoma measured as ascites volume at 3 mg/kg. Summed up: as §2
The test system of assay [25] is Mus musculus. As to the kind of experiment: Average days survived for treated / average days survived for control at 1 (mg/kg); 10.2/9.2.
Assay [26] deals with Mus musculus. As to the kind of experiment: Antitumor activity in CF1 mice bearing Ehrlich ascites carcinoma measured as percentage inhibition at 3 mg/kg. Summed up: as §1
In assay [27] the test system is Mus musculus. As to the kind of experiment: Antitumor activity in CF1 mice bearing Ehrlich ascites carcinoma measured as percent ascrit packed cell volume at 3 mg/kg. Summed up: as §2

For `O=C1C(Cl)=C(Cl)C(=O)c2[nH]ncc21`, the inhibition in vivo (in general, the share of the control response that was lost under treatment) at 5 mg/kg in the assay with Mus musculus [1] is 98.6%. Also, in the assay on Mus musculus [2], the inhibition in vivo at 6 mg/kg came out at 85.4%. Besides, the ascites volume in the assay on Mus musculus [3] is reported as 0.48 ml mouse-1; in the assay with Mus musculus [4] it was 0.6 ml mouse-1. The “Average survival (days)” value in the assay with Mus musculus [5] was determined as 10.5; with Mus musculus [6] it was 11; with Mus musculus [7], 12.6; with Mus musculus [8], 9.2; in the assay on Mus musculus [9] it was 3.6; with Mus musculus [10], 10.9. Further, the “Average survival (days)” value with Mus musculus [22] was 9. Moreover, the Survivors in the assay with Mus musculus [11] and in the assay on Mus musculus [12] was 5 in each case. The packed cell volume in the assay with Mus musculus [13] is 4.5%; in the assay on Mus musculus [14] it was 24.1%. For the same compound, the T/C (in general, the ratio of treated to control) in the assay on Mus musculus [15] is on record as 114%; in the assay on Mus musculus [16] it was 120%; in the assay with Mus musculus [17], 137%; with Mus musculus [18], 98%; in the assay on Mus musculus [19], 104%; with Mus musculus [20], 39%. This compound also showed a T/C with Mus musculus [21] of 118%.
Compound `Cc1noc2c1C(=O)C(Cl)=C(Cl)C2=O` showed an inhibition in vivo at 5 mg/kg in the assay on Mus musculus [1] of 100%. The Survivors turned out to be 3 in the assay with Mus musculus [23] and 5 in the assay with Mus musculus [11]. Moreover, the ascites volume in the assay on Mus musculus [24] and in the assay on Mus musculus [3] was 0 ml mouse-1 each time. The “Average survival (days)” value in the assay on Mus musculus [25] was 10.2. Moreover, the inhibition in vivo at 3 mg/kg in the assay with Mus musculus [26] was 100%. In addition, the packed cell volume with Mus musculus [27] and with Mus musculus [13] was 0% each time. In the assay on Mus musculus [16], this compound had a T/C of 111%.
